{
  "source": "ChEMBL document CHEMBL2062427",
  "about": "“Synthesis, chemical reactivity as Michael acceptors, and biological potency of monocyclic cyanoenones, novel and highly potent anti-inflammatory and cytoprotective agents” (J Med Chem, 2012)",
  "key": {"RAW264.7 [1]": {"system": "RAW264.7", "assay": "Antiinflammatory activity in mouse RAW264.7 cells assessed as inhibition of IFNgamma-stimulated NO production pretreated for 2 hrs before IFNgamma challenge measured after 24 hrs by Griess reaction", "type": "functional, cell-based", "outline": "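RAW 264.7 cells seeded at 30,000/well in triplicate; next day pre-treated 2 h with DMSO or 2-fold serial dilutions (0–200 nM or 0–10 µM), then IFN-γ 20 ng/mL for 24 h. Medium NO by Griess; viability by WST-1. IC50 from suppression of IFN-γ-induced NO normalized to viability; mean of three independent experiments, SD.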"}, "[2]": {"target": "NAD(P)H dehydrogenase [quinone] 1 (Mus musculus) (UniProt Q64669)", "sequence (Q64669 whole entry)": "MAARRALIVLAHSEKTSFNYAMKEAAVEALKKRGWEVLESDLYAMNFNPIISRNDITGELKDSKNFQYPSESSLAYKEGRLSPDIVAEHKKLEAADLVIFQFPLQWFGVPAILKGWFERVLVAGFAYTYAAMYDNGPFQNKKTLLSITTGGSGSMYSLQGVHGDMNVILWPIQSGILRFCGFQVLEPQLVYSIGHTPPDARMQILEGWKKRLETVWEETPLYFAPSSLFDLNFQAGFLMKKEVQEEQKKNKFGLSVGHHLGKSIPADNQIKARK", "assay": "Induction of NQO1 activity in mouse Hepa-1c1c7 cells assessed as concentration require to double the specific enzyme activity after 48 hrs", "type": "cell-based", "outline": "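Hepa1c1c7 cells, 10,000/well, grown 24 h, then exposed to serial dilutions for 48 h. Potency expressed as concentration doubling NQO1 specific enzyme activity (CD).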"}, "[3]": {"assay": "Cytotoxicity against C57BL/6 mouse BMDM cells assessed as LDH release after 24 hrs", "type": "cell-based", "conditions": "bone marrow-derived macrophages (BMDM cells)", "outline": "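Macrophages exposed to compound without LPS for 24 h; culture supernatant assayed for % LDH released as cell-death measure. Averages of 2 independent experiments, SD.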"}, "BMDM [4]": {"system": "BMDM", "assay": "Antiinflammatory activity in C57BL/6 mouse BMDM cells assessed as inhibition of LPS-stimulated TNFalpha production at 0.5 uM pretreated for 1 hr before LPS challenge after 8 to 24 hrs by immunoassay", "type": "functional, cell-based", "outline": "(§1)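 Macrophages given compound at 0.5 µM; LPS 100 ng/mL added 1 h after start of compound treatment, for 8 h or 24 h. Supernatants collected at 8 or 24 h and assayed for LDH release (% released, cell death), TNF-α or IL-1β (pg/mL). Averages of 2 independent experiments, SD.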"}, "[5]": {"assay": "Induction of apoptosis in LPS-stimulated C57BL/6 mouse BMDM cells assessed as LDH release at 0.5 uM pretreated for 1 hr before LPS challenge after 24 hrs", "type": "cell-based", "outline": "as §1"}, "RAW264.7 [6]": {"system": "RAW264.7", "assay": "Ratio of CDDO IC50 to compound IC50 for antiinflammatory activity in mouse RAW264.7 cells assessed as inhibition of IFNgamma-stimulated NO production", "type": "functional"}, "BMDM [7]": {"system": "BMDM", "assay": "Antiinflammatory activity in C57BL/6 mouse BMDM cells assessed as inhibition of LPS-stimulated […] production at 0.5 uM pretreated for 1 hr before LPS challenge after 8 to 24 hrs by immunoassay", "type": "functional, cell-based", "outline": "as §1"}, "[8]": {"assay": "Induction of apoptosis in LPS-stimulated C57BL/6 mouse BMDM cells assessed as LDH release at 0.5 uM pretreated for 1 hr before LPS challenge after 8 hrs", "type": "cell-based", "outline": "as §1"}, "BMDM [9]": {"system": "BMDM", "assay": "Antiinflammatory activity in C57BL/6 mouse BMDM cells assessed as inhibition of LPS-stimulated TNFalpha production at 0.1 uM pretreated for 1 hr before LPS challenge after 8 to 24 hrs by immunoassay", "type": "functional, cell-based", "outline": "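Macrophages pretreated with compound, then given LPS (100 ng/mL) 1 h after the start of compound exposure for 8 h or 24 h. Culture supernatants were collected at 8 h or 24 h and assayed for secreted TNF-α (pg/mL). Controls were untreated cells and cells given compound without LPS (24 h). Averages of 2 independent experiments; error is standard deviation.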"}, "[10]": {"assay": "Induction of apoptosis in LPS-stimulated C57BL/6 mouse BMDM cells assessed as LDH release at 0.1 uM pretreated for 1 hr before LPS challenge after 8 hrs", "type": "cell-based", "outline": "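Cells were compound-treated, and LPS (100 ng/mL) was added 1 h after the start of compound treatment for 8 h. Supernatant lactate dehydrogenase was measured as % LDH released, as a cell-death read-out. Comparison arms were no-LPS (compound 24 h) and untreated cells. Mean of 2 independent experiments, with standard deviation error bars.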"}},
  "note": "Calls of active or inactive are those of the source. No cut-off for these calls is given here.",
  "data": [
    {"smiles": "C=CC1(C)C=CC(=O)C(C#N)=C1", "note": "(stereo not drawn)", "values": [
      {"measurement": "IC50", "setting": "RAW264.7 [1]", "result": 170, "unit": "nM"},
      {"measurement": "CD", "setting": "[2]", "result": 150, "unit": "nM"}
    ]},
    {"smiles": "CC1(C)C=CC(=O)C(C#N)=C1", "values": [
      {"measurement": "IC50", "setting": "RAW264.7 [1]", "result": 305, "unit": "nM"},
      {"measurement": "CD", "setting": "[2]", "result": 150, "unit": "nM"}
    ]},
    {"smiles": "COC(=O)[C@]12CCC(C)(C)C[C@H]1[C@H]1C(=O)C=C3[C@@]4(C)C=C(C#N)C(=O)C(C)(C)[C@@H]4CC[C@@]3(C)[C@]1(C)CC2", "note": "[BARDOXOLONE METHYL]", "values": [
      {"measurement": "MNTC at 24 h", "setting": "[3]", "result": 500, "unit": "nM"},
      {"measurement": "Activity", "setting": "BMDM [4]", "result": "Active"},
      {"measurement": "Activity", "setting": "[5]", "result": "Not Active"}
    ]},
    {"smiles": "CC#CC1(C)C=CC(=O)C(C#N)=C1", "note": "(stereo not drawn)", "values": [
      {"measurement": "IC50", "setting": "RAW264.7 [1]", "result": 7.3, "unit": "nM"},
      {"measurement": "CD", "setting": "[2]", "result": 33, "unit": "nM"},
      {"measurement": "Ratio IC50", "setting": "RAW264.7 [6]", "result": 2}
    ]},
    {"smiles": "CC1(C)C=C(C#N)C(=O)C(C)(C)C1", "values": [
      {"measurement": "IC50", "setting": "RAW264.7 [1]", "result": 1900, "unit": "nM"},
      {"measurement": "CD", "setting": "[2]", "result": 1900, "unit": "nM"}
    ]},
    {"smiles": "CC1(C)CC[C@]2(C(=O)O)CC[C@]3(C)[C@H](C(=O)C=C4[C@@]5(C)C=C(C#N)C(=O)C(C)(C)[C@@H]5CC[C@]43C)[C@@H]2C1", "note": "[BARDOXOLONE]", "values": [
      {"measurement": "IC50", "setting": "RAW264.7 [1]", "result": 16.5, "unit": "nM"}
    ]},
    {"smiles": "CC1(C#N)C=CC(=O)C(C#N)=C1", "note": "(stereo not drawn)", "values": [
      {"measurement": "IC50", "setting": "RAW264.7 [1]", "result": 219, "unit": "nM"},
      {"measurement": "CD", "setting": "[2]", "result": 58, "unit": "nM"}
    ]},
    {"smiles": "COC(=O)C1(C)C=CC(=O)C(C#N)=C1", "note": "(stereo not drawn)", "values": [
      {"measurement": "IC50", "setting": "RAW264.7 [1]", "result": 58, "unit": "nM"},
      {"measurement": "CD", "setting": "[2]", "result": 320, "unit": "nM"}
    ]},
    {"smiles": "C#CC1(C)C=C(C#N)C(=O)CC1", "note": "(stereo not drawn)", "values": [
      {"measurement": "IC50", "setting": "RAW264.7 [1]", "result": 152, "unit": "nM"},
      {"measurement": "CD", "setting": "[2]", "result": 100, "unit": "nM"}
    ]},
    {"smiles": "C#CC1(C)C=CC(=O)C(C#N)=C1", "note": "(stereo not drawn)", "values": [
      {"measurement": "IC50", "setting": "RAW264.7 [1]", "result": 5.8, "unit": "nM"},
      {"measurement": "CD", "setting": "[2]", "result": 22, "unit": "nM"},
      {"measurement": "MNTC at 24 h", "setting": "[3]", "result": 500, "unit": "nM"},
      {"measurement": "Activity", "setting": "BMDM [4]", "result": "Active"},
      {"measurement": "Activity", "setting": "BMDM [7]", "result": "Active"},
      {"measurement": "Activity", "setting": "[8]", "result": "Toxic"},
      {"measurement": "Ratio IC50", "setting": "RAW264.7 [6]", "result": 2}
    ]},
    {"smiles": "NC(=O)Nc1sc(-c2ccc(F)cc2)cc1C(N)=O", "values": [
      {"measurement": "MNTC at 24 h", "setting": "[3]", "result": 500, "unit": "nM"},
      {"measurement": "Activity", "setting": "BMDM [4]", "result": "Active"},
      {"measurement": "Activity", "setting": "BMDM [7]", "result": "inactive"},
      {"measurement": "Activity", "setting": "[8]", "result": "Toxic"}
    ]},
    {"smiles": "C#C[C@]12C=C(C#N)C(=O)C=C1[C@@]1(C)C=C(C#N)C(=O)C(C)(C)[C@@H]1CC2", "note": "(racemic)", "values": [
      {"measurement": "MNTC at 24 h", "setting": "[3]", "result": 100, "unit": "nM"},
      {"measurement": "Activity", "setting": "BMDM [9]", "result": "Active"},
      {"measurement": "Activity", "setting": "[10]", "result": "Not Active"}
    ]}
  ]
}
